# Assay outcomes deposited in PubChem by several laboratories.
# T cruzi inh: blocks replication of Trypanosoma cruzi | AID 1885 | actives 1.4% (n = 300,000) | T. cruzi beta-gal in NIH3T3, luminescence, 90 h | inhibition, % (test concentration not listed);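 active means mean inhibition across valid replicates above about 55%, limit read from the data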;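 further: signal also drops with host cell toxicity which is not excluded here; 0% = plate median of DMSO wells and 100% = zero luminescence signal; higher percent means less beta-gal luminescence so fewer parasites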
#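 Read-out: Parasite load inhibition, % | Test system: Mouse NIH/3T3 fibroblasts infected with β-gal-expressing T. cruzi Tulahuen C4 | Amount: 5,000 cells/well | Medium: DMEM, 2% fetal bovine serum | Signal: GalScreen β-gal luminescence, detergent lysis, 60 min | Timing: 3 h attach, ≥90 h co-culture | Also added: Tulahuen C4 trypomastigotes, 5000/well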
# CSC inhib: cancer stem cell inhibition; actives 1.1% (n = 300,000); cancer stem cell-like cells viability, luminescence; inhibition, % at 7.5 µM; AID 2717; in the data active means inhibition above about 75%; tested in HMLE shEcad cells
# Beta apoptosis: beta cell apoptosis inhibition; INS-1E cytokine-induced death, ATP luminescence, 48 h; percent of positive-control rescue, neutral wells zero; protection from apoptosis, % (no concentration beside the values); actives 0.8% (n = 300,000); AID 435005;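 active means Every replicate reaches about 75%, or at least half do and their mean reaches it too, limit read from the data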;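 further: 0% = cytokine-treated negative control wells and 100% = positive control rescue; higher means more ATP so stronger rescue from cytokine killing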
# Mdm2 MdmX PPI: inhibitors of human Mdm2/MdmX interaction; inhibition, % at 8 µM; SaOS-2 split-luciferase Mdm2/MdmX complementation, luminescence; O15151+Q00987; actives 3% (n = 330,000);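 active means inhibition of at least 50% at 8 µM in the primary screen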
# NALP3 yeast inh: NALP3 inhibition in yeast; Yeast reconstituted NLRP3/ASC/caspase-1, beta-gal luminescence, 24 h; inhibition, % at 10 µM; actives 0.39% (n = 330,000); AID 2825;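 active means inhibition of 50% or more; inactive means inhibition below 50%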;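 further: plate controls were induced DMSO wells for no effect and uninduced yeast grown without galactose for full effect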
# Calb FLC: C. albicans growth modulation with fluconazole; C. albicans CaCi-2 + fluconazole, Alamar Blue growth, 48 h; growth inhibition, % (test concentration not listed); actives 0.57% (n = 300,000);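 active means growth inhibition above about 58% in most replicates, limit read from the data, passing the limit was not always enough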;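 further: all wells also contain fluconazole at 8 µg/ml as a sub-toxic cotreatment; 0% = median of DMSO wells and 100% = median of geldanamycin control wells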
# Mdm2-MdmX conf: confirmation of human Mdm2/MdmX interaction inhibitors; shares compounds with Mdm2 MdmX PPI; Mdm2-MdmX binding, luminescent assay; inhibition, % at 8 µM; actives 55% (n = 10,000); AID 489028; in the data active means inhibition above about 40%
# Full FLuc ctr: full-length luciferase inhibition in Mdm2/MdmX counter-screen | shares compounds with Mdm2 MdmX PPI | AID 504607 | inhibition, % at 8 µM | actives 77% (n = 6,200) | SaOS-2 full-length luciferase counterscreen, luminescence;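 active means mean inhibition at 8 µM reaching about 37%, which flags the compound as non-specific, limit read from the data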;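 further: p53-null SaOS-2 cells with luciferase driven by a doxycycline-inducible promoter; compound on cells about two nights before reading with doxycycline added after day one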
# Numbers without * were called inactive; ? = inconclusive; / = no result given. Shown are actives, neighbours in structure and some others; about 5.3% of the full set was active somewhere.
SMILES,T cruzi inh,CSC inhib,Beta apoptosis,Mdm2 MdmX PPI,NALP3 yeast inh,Calb FLC,Mdm2-MdmX conf,Full FLuc ctr
FC(F)Sc1ccc(NC(=S)NCc2ccccc2)cc1,11,4,-3,-18,17,-13,/,/
CN(C)Cc1c(C(C)(C)O)[nH]c2ccc(C(F)(F)F)cc12,/,-8,-6,16,-2,/,/,/
O=C(Cn1ncc(Cl)c(Cl)c1=O)c1ccc2c(c1)OCCO2,/,112*,113*,100*,46,/,82*,52*
COc1ccc(OC)c(Nc2cc(C)nc3ccccc23)c1,16,34,3,39,7,12,/,/
COc1ccc(OC)c(N/C(C)=C/C(=O)c2ccncc2)c1,-5,5,-1,24,12,-6,/,/
CCCCC(=O)NC(c1ccccc1OC)c1ccc2cccnc2c1O (centres undefined),57*,138*,96*,87*,13,96*,83*,52*
CC(=O)/C(=C\N(C)C)Sc1ccc(Cl)cc1,4,-4,/,-23,12,-1,/,/
CCc1ccc(O)c(CNCCNCc2cc(CC)ccc2O)c1,47,13,23,72*,28,-8,37,/
C[C@@]12C(=O)Nc3cc(F)c(F)cc3C(=O)N1[C@H]1c3cc(Cl)ccc3OC[C@@H]1[C@@H]2c1ccccc1,/,59,6,51*,9,/,34,/
Cc1ccc(NC(=O)c2cc3c(=O)oc4ccc(C)cc4c3s2)nc1,3,1,33,75*,-5,5,12,/
O=C(CN1CCCC1)Nc1cccc(Cl)c1,-11,0,-1,-14,6,33,/,/
O=S(=O)(CC(CN1CCCCC1)N1CCCCC1)c1ccccc1 (centres undefined),-15,27,-3,72*,10,-28,66*,17
O=C(Nc1nc2cc3c(cc2s1)OCCO3)c1ccco1,-7,-1,35,71*,43,0,68*,74*
O=C(CCNC(=O)c1ccc(Br)cc1)NC1CCCc2ccccc21 (centres undefined),-1,50,1,88*,18,8,89*,46*
COc1cc2[nH]c(C(=O)Nc3ccc4c(c3)OCCO4)cc2c(OC)c1OC,2,14,/,36,-3,-7,/,/
CC1=C([N+](=O)[O-])C(c2cccc(Br)c2)C2=C(N1)c1ccccc1C2=O (centres undefined),?,53,37,74*,-7,36,66*,84*
COc1ccc(NS(=O)(=O)c2cc(NC(=O)c3cncc(Br)c3)ccc2OC)cc1,/,-11,4,46,14,/,/,/
CC[C@@H](C(=O)[C@@H](C)[C@@H](O)[C@H](C)CCc1ccc(C)c(O)c1C(=O)O)[C@H]1O[C@](CC)([C@H]2CC[C@](O)(CC)[C@H](C)O2)C[C@@H]1C,37,117*,97*,100*,16,/,71*,35
COc1ccc(-n2ncc3c(N4CCC(C)CC4)ncnc32)cc1,14,45,10,25,14,-4,/,/
Cc1ccc(NS(=O)(=O)c2ccc(-c3cnc(C4CC4)o3)cc2)cc1,-23,65,19,53*,38,1,51*,50*
CC(OC(=O)CCc1nc2ccccc2c(=O)[nH]1)C(=O)c1ccc(Br)cc1 (centres undefined),-14,/,/,-25,14,-7,/,/
COC(=O)c1ccc(C)c(NS(=O)(=O)c2ccc(C)c([N+](=O)[O-])c2)c1,4,15,0,-13,-14,4,/,/
CCOC(=O)c1[nH]c(C)c(C(=O)Nc2cc(Cl)ccc2C)c1C,-50,52,14,66*,8,-2,72*,85*
CCCOc1ccc2ccccc2c1/C=N/n1c(C)nnc1-n1nc(C)cc1C,3,40,-2,52*,15,-15,54*,54*
